In ChEMBL document CHEMBL4382240, “Discovery of novel 2,5-dihydroxyterephthalamide derivatives as multifunctional agents for the treatment of Alzheimer's disease” (Bioorg Med Chem, 2018) one finds IC50, inhibition and Activity data, which are given here for 13 molecules.

Molecules are shown by their SMILES.

For assay [1], the target named is T1, Amyloid-beta precursor protein (Homo sapiens, UniProt P05067). The experiment in a line: Inhibition of human amyloid beta (1 to 42) self-induced aggregation after 24 hrs by Thioflavin T based fluorometric assay. The procedure, abridged: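 Self-induced Aβ1-42 aggregation (25 µM peptide) in phosphate buffer, pH 7.4, for 24 h at 37 °C with varying compound concentrations. Aggregation read by ThT fluorescence (5 µM ThT, glycine-NaOH pH 8.5).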
T1 sequence (P05067 whole entry): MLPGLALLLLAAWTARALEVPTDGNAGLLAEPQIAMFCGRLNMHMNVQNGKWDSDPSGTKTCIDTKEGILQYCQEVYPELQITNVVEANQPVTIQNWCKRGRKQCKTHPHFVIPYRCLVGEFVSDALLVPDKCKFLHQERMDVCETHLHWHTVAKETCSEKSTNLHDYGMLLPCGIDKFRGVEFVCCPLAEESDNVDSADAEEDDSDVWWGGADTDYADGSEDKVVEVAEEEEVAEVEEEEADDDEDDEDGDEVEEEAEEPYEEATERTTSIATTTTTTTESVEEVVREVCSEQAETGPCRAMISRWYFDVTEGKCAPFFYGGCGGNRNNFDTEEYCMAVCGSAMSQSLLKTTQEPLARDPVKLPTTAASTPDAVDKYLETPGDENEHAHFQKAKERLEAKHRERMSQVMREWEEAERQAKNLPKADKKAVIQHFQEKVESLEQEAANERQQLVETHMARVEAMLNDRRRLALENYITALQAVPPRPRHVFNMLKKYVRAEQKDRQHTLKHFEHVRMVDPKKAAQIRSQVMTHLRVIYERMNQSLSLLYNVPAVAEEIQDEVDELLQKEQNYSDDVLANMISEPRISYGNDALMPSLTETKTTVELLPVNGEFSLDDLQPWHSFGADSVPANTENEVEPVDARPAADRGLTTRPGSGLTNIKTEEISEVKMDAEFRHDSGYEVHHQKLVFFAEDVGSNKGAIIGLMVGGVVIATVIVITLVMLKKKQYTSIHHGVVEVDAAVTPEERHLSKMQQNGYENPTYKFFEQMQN

The target in assay [2] is T1, Amyloid-beta precursor protein. The experiment in a line: Inhibition of human amyloid beta (1 to 42) self-induced aggregation at 25 uM after 24 hrs by Thioflavin T based fluorometric assay relative to control. An outline of the steps: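 Aβ1-42 (25 µM final) incubated with compound (25 µM final) in 50 mM phosphate buffer, pH 7.4, for 24 h at 37 °C under a sealing film. ThT (5 µM) in 50 mM glycine-NaOH, pH 8.5, then added and fluorescence measured. Triplicate; mean ± SD of three independent experiments.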

In assay [3] the target is T2, Acetylcholinesterase (Rattus norvegicus, UniProt P37136).
T2 sequence (P37136 whole entry): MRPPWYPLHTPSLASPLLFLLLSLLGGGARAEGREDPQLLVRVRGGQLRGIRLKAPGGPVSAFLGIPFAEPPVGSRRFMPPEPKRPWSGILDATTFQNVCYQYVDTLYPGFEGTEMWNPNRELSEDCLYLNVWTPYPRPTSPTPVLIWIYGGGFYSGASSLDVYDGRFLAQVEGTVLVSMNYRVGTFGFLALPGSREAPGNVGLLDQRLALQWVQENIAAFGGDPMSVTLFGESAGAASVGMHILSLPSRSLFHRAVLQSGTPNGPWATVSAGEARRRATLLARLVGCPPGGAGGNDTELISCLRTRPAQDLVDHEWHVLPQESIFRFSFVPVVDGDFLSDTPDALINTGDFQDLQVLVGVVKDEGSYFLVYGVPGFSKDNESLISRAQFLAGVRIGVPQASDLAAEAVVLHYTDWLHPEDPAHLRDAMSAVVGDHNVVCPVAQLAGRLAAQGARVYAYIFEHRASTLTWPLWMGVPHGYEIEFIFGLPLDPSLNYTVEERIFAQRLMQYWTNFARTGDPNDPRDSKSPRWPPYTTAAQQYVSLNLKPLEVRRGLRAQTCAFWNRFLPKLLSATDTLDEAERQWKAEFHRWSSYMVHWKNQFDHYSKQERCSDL
The experiment in a line: Inhibition of rat cortex AChE using acetylthiocholine iodide as substrate after 15 mins by Ellman's method.

The nature of assay [4]: Antioxidant activity assessed as trolox equivalent of APPH-induced radical scavenging activity at 5 uM preincubated for 15 mins followed by AAPH addition measured every minute for 90 mins by ORAC fluorescein assay. It counts as functional. An outline of the steps: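 ORAC-FL in 75 mM phosphate buffer, pH 7.4. Fluorescein (150 nM final) and sample (tested at 1–10 µM) incubated 15 min at 37 °C. AAPH (12 mM final) then added, and fluorescence (ex 485/em 535 nm) read every minute for 90 min. Trolox standard 1–8 µM; result expressed as µM Trolox equivalent per µM compound. Duplicate wells; three independent experiments.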

The nature of assay [5]: Disaggregation of Cu2+ induced preformed fibrils of human amyloid beta (1 to 42) at 25 uM after 24 hrs by Thioflavin T based fluorometric assay relative to control. An outline of the steps:
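Aβ1-42 (25 µM) with Cu2+ (25 µM) in HEPES buffer pre-aggregated 24 h at 37 °C. Compound (25 µM) then added for a further 24 h at 37 °C. Fibril content measured by ThT fluorescence (glycine-NaOH, pH 8.5). Triplicate; three independent experiments.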

In a further assay the target is Butyrylcholinesterase (Rattus norvegicus, UniProt Q9JKC1). Put plainly: Inhibition of rat serum BuChE using butyrylthiocholine iodide as substrate after 15 mins by Ellman's method. It counts as ADME. In general terms: In Ellman's method for cholinesterases, released thiocholine reacts with DTNB.
Butyrylcholinesterase, sequence (Q9JKC1 whole entry): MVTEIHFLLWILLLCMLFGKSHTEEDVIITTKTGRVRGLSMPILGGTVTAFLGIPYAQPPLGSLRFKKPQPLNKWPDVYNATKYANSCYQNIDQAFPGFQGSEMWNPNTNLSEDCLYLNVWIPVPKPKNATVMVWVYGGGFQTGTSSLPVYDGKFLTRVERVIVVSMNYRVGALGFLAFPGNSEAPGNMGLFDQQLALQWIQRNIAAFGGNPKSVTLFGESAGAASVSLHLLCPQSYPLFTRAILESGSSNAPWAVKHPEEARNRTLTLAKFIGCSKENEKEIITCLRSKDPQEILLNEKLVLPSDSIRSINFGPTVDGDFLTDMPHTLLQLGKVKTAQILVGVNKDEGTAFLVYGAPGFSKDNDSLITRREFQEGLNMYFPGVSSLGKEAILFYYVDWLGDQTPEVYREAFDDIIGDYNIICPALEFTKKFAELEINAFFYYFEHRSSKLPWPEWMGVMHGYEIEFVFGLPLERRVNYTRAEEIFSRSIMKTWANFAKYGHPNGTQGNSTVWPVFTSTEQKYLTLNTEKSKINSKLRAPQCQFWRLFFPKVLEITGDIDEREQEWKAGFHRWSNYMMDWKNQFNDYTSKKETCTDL
In assay [6] the target is T1, Amyloid-beta precursor protein. Put plainly: Disaggregation of self-induced preformed fibrils of human amyloid beta (1 to 42) at 25 uM after 24 hrs by Thioflavin T based fluorometric assay relative to control. The procedure, abridged: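 Aβ1-42 diluted in HEPES buffer (20 mM, pH 6.6, 150 mM NaCl) and pre-aggregated 24 h at 37 °C. Compound (25 µM) then added for another 24 h at 37 °C on a sealed plate. Remaining fibrils read by ThT fluorescence in glycine-NaOH, pH 8.5. Triplicate; three independent experiments.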

A short description of assay [7]: Inhibition of Cu2+ induced human amyloid beta (1 to 42) aggregation at 25 uM after 24 hrs by Thioflavin T based fluorometric assay relative to control. The procedure, abridged: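 Aβ1-42 (25 µM) and Cu2+ (25 µM) in HEPES buffer (20 mM, pH 6.6, 150 mM NaCl), with or without compound (25 µM final), incubated 24 h at 37 °C. ThT (5 µM) in glycine-NaOH, pH 8.5, added and fluorescence read. Triplicate; three independent experiments.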

The target in assay [8] is Acetylcholinesterase (Electrophorus electricus, UniProt O42275). The experiment in a line: Inhibition of electric eel AChE using acetylthiocholine iodide as substrate after 15 mins by Ellman's method.
Acetylcholinesterase (Electrophorus electricus, UniProt O42275), sequence (O42275 whole entry): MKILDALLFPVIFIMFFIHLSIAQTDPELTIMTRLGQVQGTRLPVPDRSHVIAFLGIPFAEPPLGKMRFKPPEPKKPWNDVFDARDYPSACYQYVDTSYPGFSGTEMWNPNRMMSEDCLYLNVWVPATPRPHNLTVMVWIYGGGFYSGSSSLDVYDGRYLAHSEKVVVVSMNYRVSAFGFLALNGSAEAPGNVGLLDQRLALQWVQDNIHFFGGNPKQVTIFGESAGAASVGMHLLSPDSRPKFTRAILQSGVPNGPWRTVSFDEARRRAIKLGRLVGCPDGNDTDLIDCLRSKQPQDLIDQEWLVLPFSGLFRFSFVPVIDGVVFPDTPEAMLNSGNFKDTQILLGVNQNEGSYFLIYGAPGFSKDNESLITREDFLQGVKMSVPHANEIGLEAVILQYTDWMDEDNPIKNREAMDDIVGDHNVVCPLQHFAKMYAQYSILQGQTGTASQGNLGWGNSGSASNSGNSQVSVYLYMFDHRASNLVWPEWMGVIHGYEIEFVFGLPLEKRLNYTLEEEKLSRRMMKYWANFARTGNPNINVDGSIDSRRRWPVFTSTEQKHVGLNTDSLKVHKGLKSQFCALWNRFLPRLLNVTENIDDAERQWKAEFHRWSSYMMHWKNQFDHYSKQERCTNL

`CN(CCCCCCNC(=O)c1cc(O)c(C(=O)NCCCCCCN(C)Cc2ccccc2)cc1O)Cc1ccccc1`: the IC50 in assay [1] turned out to be 2.37 µM; on Acetylcholinesterase [3], 5.6 µM; at Butyrylcholinesterase it was 41.9 µM; on Acetylcholinesterase [8], 13.1 µM. Moreover, the values for the inhibition in [2] and in [7] were 99.8% and 89.1%, respectively. The Activity in [4] was 1.01 equiv; in [5] it was 89.3%; in assay [6], 80.9%.

`COc1ccccc1CN(C)CCCNC(=O)c1cc(O)c(C(=O)NCCCN(C)Cc2ccccc2OC)cc1O`: the IC50 in [1] was 3.63 µM; against Acetylcholinesterase [3], 9.21 µM; against Butyrylcholinesterase it was 17.3 µM; against Acetylcholinesterase [8] it was 39.7 µM. For the same molecule, the results for the inhibition in assay [2] and in assay [7] were 93.5% and 70.4%, respectively. Further, the Activity in assay [4] was determined as 1.37 equiv; in [5] it was 73.5%; in assay [6] it was 70.1%.

With `CCN(CCCNC(=O)c1cc(O)c(C(=O)NCCCN(CC)Cc2ccccc2)cc1O)Cc1ccccc1`, the IC50 is 4.2 µM in assay [1], 7.8 µM against Acetylcholinesterase [3], more than 100 µM on Butyrylcholinesterase and 26.8 µM against Acetylcholinesterase [8]. The inhibition in [2] turned out to be 81%; in assay [7] it was 57.6%. Moreover, the Activity in [4] stood at 0.95 equiv; in [5], 70.6%; in assay [6] it was 62.7%.

Take `CCN(CCCCNC(=O)c1cc(O)c(C(=O)NCCCCN(CC)Cc2ccccc2N(C)C)cc1O)Cc1ccccc1N(C)C`: the IC50 in [1] was 3.71 µM; on Acetylcholinesterase [3] it was 4.17 µM; on Butyrylcholinesterase, more than 100 µM; against Acetylcholinesterase [8], 10.8 µM. Further, the inhibition in [2] was found to be 99.7%; in assay [7], 69.4%. For the same molecule, the Activity in assay [4] stood at 1.16 equiv; in assay [5] it was 83.3%; in [6], 64.4%.

On to `CN(CCCCNC(=O)c1cc(O)c(C(=O)NCCCCN(C)Cc2ccccc2)cc1O)Cc1ccccc1`, for which the IC50 in assay [1] was 3.55 µM; on Acetylcholinesterase [3] it was 5.21 µM; against Butyrylcholinesterase it was more than 100 µM; against Acetylcholinesterase [8], 12.6 µM. In addition, the values for the inhibition in assay [2] and in assay [7] were 90% and 77.6%, respectively. The results for the Activity in [4], in [5] and in assay [6] were 1.52 equiv, 77.9% and 67.7%, respectively.

In the case of `O=C(NCCCCN1CCOc2ccccc2C1)c1cc(O)c(C(=O)NCCCCN2CCOc3ccccc3C2)cc1O`, the IC50 is 5.47 µM in assay [1], 30.8 µM against Acetylcholinesterase [3], more than 100 µM against Butyrylcholinesterase and 64.8 µM at Acetylcholinesterase [8]. Moreover, the inhibition is 71.6% in [2] and 74% in assay [7]. For the same molecule, the Activity in [4] amounted to 1.02 equiv; in assay [5], 85.3%; in [6] it was 67.4%.

`CCN(CCCCCCNC(=O)c1cc(O)c(C(=O)NCCCCCCN(CC)Cc2ccccc2)cc1O)Cc1ccccc1`: the IC50 in assay [1] is 2.8 µM; at Acetylcholinesterase [3] it was 4.6 µM; against Butyrylcholinesterase, 47.2 µM; against Acetylcholinesterase [8], 22.9 µM. In addition, the results for the inhibition in assay [2] and in assay [7] were 91.4% and 74.3%, respectively. Also, the values for the Activity in assay [4], in [5] and in [6] were 1.27 equiv, 82.3% and 83.5%, respectively.

Regarding `CCN(CCCCNC(=O)c1cc(O)c(C(=O)NCCCCN(CC)Cc2ccc(N(C)C)cc2)cc1O)Cc1ccc(N(C)C)cc1`, the IC50 in assay [1] was 3.16 µM; against Acetylcholinesterase [3] it was 27.4 µM; against Butyrylcholinesterase, more than 100 µM; against Acetylcholinesterase [8], 47.4 µM. Moreover, the inhibition in assay [2] came out at 99.9%; in [7] it was 82.5%. The Activity is 3.23 equiv in assay [4], 84.7% in [5] and 60.4% in assay [6].

As for `CCOC(=O)c1cc(O)c(C(=O)OCC)cc1O`, the inhibition in assay [2] is 6.5%; in [7] it was 30.7%. Further, the IC50 against Acetylcholinesterase [3], against Butyrylcholinesterase and against Acetylcholinesterase [8] was more than 100 µM each time. Further, the Activity in assay [4] was determined as 0.96 equiv.

In assay [5], `COc1cc(/C=C/C(=O)CC(=O)/C=C/c2ccc(O)c(OC)c2)ccc1O` came in with an Activity of 54.7%. Besides, the inhibition in assay [7] worked out at 66%.

Turning to `COc1ccccc1CN(C)CCCCCCNC(=O)c1cc(O)c(C(=O)NCCCCCCN(C)Cc2ccccc2OC)cc1O`, the IC50 in assay [1] came out at 2.31 µM; on Acetylcholinesterase [3], 10.6 µM; against Butyrylcholinesterase, 40.5 µM; against Acetylcholinesterase [8], 6.11 µM. The inhibition in assay [2] is 99.7%; in [7] it was 85.3%. Moreover, the Activity is 0.62 equiv in [4], 89.8% in assay [5] and 76.3% in assay [6].

Take `CCN(CCCCNC(=O)c1cc(O)c(C(=O)NCCCCN(CC)Cc2ccccc2)cc1O)Cc1ccccc1`: the IC50 in assay [1] is 3.86 µM; against Acetylcholinesterase [3], 4.05 µM; against Butyrylcholinesterase, more than 100 µM; on Acetylcholinesterase [8], 14 µM. The inhibition in assay [2] is 88%; in assay [7] it was 84.1%. Further, the figures for the Activity in assay [4], in [5] and in assay [6] were 0.93 equiv, 80% and 81.1%, respectively.

As to `CN(CCCNC(=O)c1cc(O)c(C(=O)NCCCN(C)Cc2ccccc2)cc1O)Cc1ccccc1`, the IC50 in assay [1] is 3.98 µM; against Acetylcholinesterase [3] it was 11.3 µM; on Butyrylcholinesterase it was more than 100 µM; against Acetylcholinesterase [8], 14.1 µM. Besides, the inhibition was 85% in [2] and 81.2% in assay [7]. For the same molecule, the Activity in assay [4] was determined as 1.21 equiv; in assay [5] it was 71.3%; in assay [6], 68.5%.

One may read the IC50 as the midpoint of a concentration-inhibition curve. A higher IC50 goes with lower potency. As a reminder, the inhibition is the percentage by which the read-out fell short of the control.
